Data from ChEMBL document CHEMBL1122284, “Aromatic retinoic acid analogues. 2. Synthesis and pharmacological activity” (1983).

Experiments:
Cricetinae gen. sp. [1] = assay: Total cultures(11) versus active(12)at 10e-8 M conc. in hamster tracheal organ culture assay (TOC); format: functional, Trachea
Procedure, shortened: (§1)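 Tracheas from Syrian golden hamsters kept on a vitamin A deficient diet from birth to 30–32 days old. Cultured serum-free (CMRL 1066 with insulin, hydrocortisone, glutamine, antibiotics), one explant per dish, 50% O2/45% N2/5% CO2, 36 °C, rocked. 3 days without retinoid, then 7 days with retinoid, medium renewed three times. Histology on day 10. Active means keratin/keratohyaline granules absent. Usually duplicate, 6–7 tracheas per concentration.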

Cricetinae gen. sp. [2] = assay: Relative potency with respect to retinoic acid in hamster tracheal organ culture assay (TOC); format: functional, Cricetulus griseus, Trachea
Cricetinae gen. sp. [3] = assay: Total cultures(6) versus active(13) at 10e-10 M conc. in hamster tracheal organ culture assay (TOC); format: functional, Trachea; procedure, shortened: as §1
[4] = target: T1, Ornithine decarboxylase (Mus musculus) (UniProt P00860); assay: Percent inhibition of the induction of ornithine decarboxylase at 1.7 nmol in mouse dorsal epidermis (ODC assay); format: functional
T1 sequence (whole entry): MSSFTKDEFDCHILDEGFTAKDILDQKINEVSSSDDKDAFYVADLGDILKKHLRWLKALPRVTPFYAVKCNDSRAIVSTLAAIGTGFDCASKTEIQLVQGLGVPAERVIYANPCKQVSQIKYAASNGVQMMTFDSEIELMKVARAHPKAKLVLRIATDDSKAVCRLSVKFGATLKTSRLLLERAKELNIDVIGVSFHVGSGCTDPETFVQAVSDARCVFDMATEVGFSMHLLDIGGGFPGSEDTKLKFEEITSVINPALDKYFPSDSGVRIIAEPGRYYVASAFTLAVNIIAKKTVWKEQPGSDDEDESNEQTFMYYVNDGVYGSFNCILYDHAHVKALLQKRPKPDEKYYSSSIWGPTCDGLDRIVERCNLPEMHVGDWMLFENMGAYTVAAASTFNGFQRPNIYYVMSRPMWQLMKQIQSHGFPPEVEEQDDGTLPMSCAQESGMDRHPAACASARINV

[5] = target: T1, Ornithine decarboxylase (Mus musculus); assay: Percent inhibition of the induction of ornithine decarboxylase at 17 nmol dose in mouse dorsal epidermis (ODC assay); format: functional
Cricetinae gen. sp. [6] = assay: Total cultures(10) versus active (12)at 10e-9 M conc. in hamster tracheal organ culture assay (TOC); format: functional, Trachea; procedure, shortened: as §1
Cricetinae gen. sp. [7] = assay: ED50 of retinoid required to effect reversal of keratinization; format: functional; procedure, shortened: as §1
Cricetinae gen. sp. [8] = assay: Total cultures (13) versus active (4) at 10e-10 M conc. in hamster tracheal organ culture assay (TOC); format: functional, Trachea; procedure, shortened: as §1
Cricetinae gen. sp. [9] = assay: Total cultures(11) versus active (5) at 10e-8 M conc. in hamster tracheal organ culture assay (TOC); format: functional, Trachea; procedure, shortened: as §1
Cricetinae gen. sp. [10] = assay: Total cultures(13) versus active (5) at 10e-9 M conc. in hamster tracheal organ culture assay (TOC); format: functional, Trachea; procedure, shortened: as §1
Cricetinae gen. sp. [11] = assay: Total cultures(6) versus active (1) at 10e-10 M conc. in hamster tracheal organ culture assay (TOC); format: functional, Trachea; procedure, shortened: as §1
Cricetinae gen. sp. [12] = assay: Total cultures(12) versus active (3) at 10e-9 M conc. in hamster tracheal organ culture assay (TOC); format: functional, Trachea; procedure, shortened: as §1
Cricetinae gen. sp. [13] = assay: Total cultures(14) versus active (4) at 10e-8 M conc. in hamster tracheal organ culture assay (TOC); format: functional, Trachea; procedure, shortened: as §1
[14] = target: T1, Ornithine decarboxylase (Mus musculus); assay: Percent inhibition of the induction of ornithine decarboxylase in mouse dorsal epidermis (ODC assay); format: functional
Cricetinae gen. sp. [15] = assay: Total cultures(12) versus active(12) at 10e-9 M conc. in hamster tracheal organ culture assay (TOC); format: functional, Trachea; procedure, shortened: as §1
Cricetinae gen. sp. [16] = assay: Total cultures(0) versus active(6) at 10e-11 M conc. in hamster tracheal organ culture assay (TOC); format: functional, Trachea; procedure, shortened: as §1
Cricetinae gen. sp. [17] = assay: Total cultures(6) versus active(6) at 10e-8 M conc. in hamster tracheal organ culture assay (TOC); format: functional, Trachea; procedure, shortened: as §1
Cricetinae gen. sp. [18] = assay: Total cultures(3) versus active(11) at 10e-10 M conc. in hamster tracheal organ culture assay (TOC); format: functional, Trachea; procedure, shortened: as §1
Cricetinae gen. sp. [19] = assay: Total cultures (14) versus active (8) at 10e-9 M conc. in hamster tracheal organ culture assay (TOC); format: functional, Trachea; procedure, shortened: as §1
Cricetinae gen. sp. [20] = assay: Total cultures(7) versus active (7) at 10e-8 M conc. in hamster tracheal organ culture assay (TOC); format: functional, Trachea; procedure, shortened: as §1
Cricetinae gen. sp. [21] = assay: Total cultures (14) versus active (4) at 10e-10 M conc. in hamster tracheal organ culture assay (TOC); format: functional, Trachea; procedure, shortened: as §1
Cricetinae gen. sp. [22] = assay: Total cultures(5) versus active(13) at 10e-10 M conc. in hamster tracheal organ culture assay (TOC); format: functional, Trachea; procedure, shortened: as §1
Cricetinae gen. sp. [23] = assay: Total cultures(12) versus active(13) at 10e-9 M conc. in hamster tracheal organ culture assay (TOC); format: functional, Trachea; procedure, shortened: as §1
Cricetinae gen. sp. [24] = assay: Total cultures(13) versus active(13) at 10e-8 M conc. in hamster tracheal organ culture assay (TOC); format: functional, Trachea; procedure, shortened: as §1
Cricetinae gen. sp. [25] = assay: Total cultures(15) versus active (7) at 10e-10 M conc. in hamster tracheal organ culture assay (TOC); format: functional, Trachea; procedure, shortened: as §1
Cricetinae gen. sp. [26] = assay: Total cultures(15) versus active (15) at 10e-8 M conc. in hamster tracheal organ culture assay (TOC); format: functional, Trachea; procedure, shortened: as §1
Cricetinae gen. sp. [27] = assay: Total cultures(15) versus active (14) at 10e-9 M conc. in hamster tracheal organ culture assay (TOC); format: functional, Trachea; procedure, shortened: as §1

SMILES | inhibition of control [4] [%] | inhibition of control [5] [%] | Relative activity (Cricetinae gen. sp. [2]) | ED50 (Cricetinae gen. sp. [7]) [pM] | further results
CC1=C(/C=C/C(C)=C/c2ccc(C(=O)O)o2)C(C)(C)CCC1 | 7 | 5 | <<0.1 | 20 | Active/total cultures (Cricetinae gen. sp. [8]): 31%; Active/total cultures (Cricetinae gen. sp. [9]): 45%; Active/total cultures (Cricetinae gen. sp. [10]): 38%
CC1=C(/C=C/C(C)=C\c2ccc(C(=O)O)cc2)C(C)(C)CCC1 | 33 | 43 | <0.1 | 10 | inhibition of control [14]: 64%
CCOC(=O)c1ccc(/C=C(C)/C=C/C2=C(C)CCCC2(C)C)cn1 | 29 | 60 | 0.4 | 8 | Active/total cultures (Cricetinae gen. sp. [19]): 57%; Active/total cultures (Cricetinae gen. sp. [20]): 100%; Active/total cultures (Cricetinae gen. sp. [21]): 29%
CC1=C(/C=C/C(C)=C(\F)c2ccc(C(=O)O)cc2)C(C)(C)CCC1 | 70 | 80 | 3 | 20 | Active/total cultures (Cricetinae gen. sp. [22]): 38%; Active/total cultures (Cricetinae gen. sp. [23]): 92%; Active/total cultures (Cricetinae gen. sp. [24]): 100%

More lines, main results first:

inhibition of control [4] [%] | inhibition of control [5] [%] | SMILES | Relative activity (Cricetinae gen. sp. [2]) | ED50 (Cricetinae gen. sp. [7]) [pM] | further results
56 | 82 | CCOC(=O)c1ccc(/C(F)=C(C)/C=C/C2=C(C)CCCC2(C)C)cc1 | 2 | 20 | Active/total cultures (Cricetinae gen. sp. [1]): 92%; Active/total cultures (Cricetinae gen. sp. [3]): 46%; Active/total cultures (Cricetinae gen. sp. [6]): 83%
9 | 9 | CCOC(=O)c1ccc(/C=C(C)/C=C/C2=C(C)CCCC2(C)C)o1 | <<0.1 | 20 | Active/total cultures (Cricetinae gen. sp. [11]): 17%; Active/total cultures (Cricetinae gen. sp. [12]): 25%; Active/total cultures (Cricetinae gen. sp. [13]): 29%
37 | 78 | CC1=C(/C=C/C(C)=C/c2ccc(C(=O)O)cc2F)C(C)(C)CCC1 | 5 | 6 | Active/total cultures (Cricetinae gen. sp. [15]): 100%; Active/total cultures (Cricetinae gen. sp. [16]): 0%; Active/total cultures (Cricetinae gen. sp. [17]): 100%; Active/total cultures (Cricetinae gen. sp. [18]): 27%
42 | 67 | CC1=C(/C=C/C(C)=C/c2ccc(C(=O)O)s2)C(C)(C)CCC1 | 2 | 20 | Active/total cultures (Cricetinae gen. sp. [25]): 47%; Active/total cultures (Cricetinae gen. sp. [26]): 100%; Active/total cultures (Cricetinae gen. sp. [27]): 93%
